Test results reported in ChEMBL document CHEMBL2150957, “Substrate-Selective Inhibition of Cyclooxygenase-2: Development and Evaluation of Achiral Profen Probes” (ACS Med Chem Lett, 2012).

Experiments:
[1] = target: T1, Prostaglandin G/H synthase 2 (Mus musculus) (UniProt Q05769); assay: Inhibition of mouse COX2-mediated arachidonic acid oxygenation at 10 uM preincubated for 3 mins before […] measured after 30 seconds
T1 sequence (whole entry): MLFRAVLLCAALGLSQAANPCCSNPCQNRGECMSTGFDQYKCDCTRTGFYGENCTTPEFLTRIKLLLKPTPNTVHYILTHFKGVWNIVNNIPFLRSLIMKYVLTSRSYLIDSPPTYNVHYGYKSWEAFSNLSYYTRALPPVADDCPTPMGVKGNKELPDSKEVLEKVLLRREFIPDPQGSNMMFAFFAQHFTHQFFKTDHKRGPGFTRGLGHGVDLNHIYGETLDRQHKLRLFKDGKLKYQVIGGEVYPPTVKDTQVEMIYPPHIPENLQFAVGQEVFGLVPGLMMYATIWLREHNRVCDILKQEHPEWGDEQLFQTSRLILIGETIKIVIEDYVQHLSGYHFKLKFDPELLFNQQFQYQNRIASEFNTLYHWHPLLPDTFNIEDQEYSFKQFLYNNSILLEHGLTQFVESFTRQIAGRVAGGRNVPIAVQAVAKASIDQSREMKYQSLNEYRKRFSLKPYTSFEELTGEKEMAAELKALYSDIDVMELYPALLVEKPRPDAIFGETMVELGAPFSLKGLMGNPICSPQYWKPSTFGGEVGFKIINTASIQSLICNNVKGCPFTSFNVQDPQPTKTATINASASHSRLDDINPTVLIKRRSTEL
Procedure, shortened: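 Purified murine COX-2 (40 nM) preincubated 3 min with inhibitor (10 μM) in DMSO, with a solvent control. Arachidonic acid (5 μM) then added and reacted 30 s at 37 °C. Percent inhibition of AA oxygenation. Mean ± standard deviation, n = 6.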

[2] = target: T1, Prostaglandin G/H synthase 2 (Mus musculus); assay: Inhibition of mouse COX2-mediated 2-arachidonoylglycerol oxygenation at 10 uM preincubated for 3 mins before 2-arachidonoylglycerol addition measured after 30 seconds relative to control
Procedure, shortened: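 Purified murine COX-2 (40 nM) preincubated 3 min with inhibitor in DMSO, with a solvent control. 2-AG (5 μM) then added and reacted 30 s at 37 °C. Value is the maximum inhibition at 10 μM inhibitor. Mean ± standard deviation, n = 6.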

[3] = system: Plasma; assay: Metabolic stability of the compound in C57BL/6 mouse plasma assessed as parent compound level at 10 mg/kg, ip after 16 hrs; assay type: ADME, organism-based; design: dose 10 mg/kg, route intraperitoneal; conditions: in vivo
Procedure, shortened: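 Blood collected at 72 h, i.e. 16 h after the last injection. Plasma analysed for the dosed compound and, where applicable, its stereoinversion product (S)-flurbiprofen.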

[4] = Plasma concentration in C57BL/6 mouse at 10 mg/kg, ip after 1 hr; assay type: ADME, organism-based; design: dose 10 mg/kg, route intraperitoneal
Procedure, shortened: (§1)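 Single i.p. injection in C57BL/6 mice. Blood sampled at 1, 2 and 4 h after dosing and plasma compound concentration measured. n = 3 at 1 h, 2 at 2 h, 3 at 4 h.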

[5] = Plasma concentration in C57BL/6 mouse at 10 mg/kg, ip after 2 hrs; assay type: ADME, organism-based; design: dose 10 mg/kg, route intraperitoneal; procedure, shortened: as §1
[6] = Plasma concentration in C57BL/6 mouse at 10 mg/kg, ip after 4 hrs; assay type: ADME, organism-based; design: dose 10 mg/kg, route intraperitoneal; procedure, shortened: as §1
[7] = target: T1, Prostaglandin G/H synthase 2 (Mus musculus); assay: Inhibition of COX2-mediated arachidonic acid oxygenation in LPS/IFN-gamma-stimulated mouse RAW264.7 cells assessed as AA to PGE2/PGD2 conversion at 25 uM treated 2 hrs after LPS/IFN-gamma stimulation measured after 6 hrs; assay type: cell-based
Procedure, shortened: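 RAW 264.7 macrophages stimulated with lipopolysaccharide and interferon γ to generate endogenous AA and 2-AG. Inhibitor added to the medium at varying doses 2 h after stimulation. Medium collected 6 h after stimulation; prostaglandin levels quantified by LC-MS-MS.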

Row | inhibition [1] | Imax [2] | Structure (SMILES) | further results
1 | 32% |  | CC(C)(C(=O)O)c1cccc(C(=O)c2ccccc2)c1 | 
2 | 24% | 68% | O=C(O)Cc1cccc(Oc2ccccc2)c1 | 
3 | 16% |  | COc1ccc2cc(CC(=O)O)ccc2c1 | 
4 | 14% |  | CC(C)Cc1ccc(CC(=O)O)cc1 | 
5 | 10% | 45% | CC(C)Cc1ccc(C2(C(=O)O)CC2)cc1 | 
6 | 10% | 75% | O=C(c1ccccc1)c1cccc(C2(C(=O)O)CC2)c1 | 
7 | 7% |  | O=C(O)Cc1ccc(-c2ccccc2)c(F)c1 [DESMETHYLFLURBIPROFEN] | Stability [3]: Unstable; concentration at 1 h [4]: 68 µM; concentration at 2 h [5]: 50 µM; concentration at 4 h [6]: 6 µM
8 | 15% |  | O=C(O)C1(c2cccc(Oc3ccccc3)c2)CC1 | 
9 | 6% | 77% | COc1ccc2cc(C3(C(=O)O)CC3)ccc2c1 | 
10 | 5% |  | CC(C)(C(=O)O)c1ccc(-c2ccccc2)c(F)c1 | inhibition [7]: 40%
11 | 17% | 65% | CC(C)(C(=O)O)c1cccc(Oc2ccccc2)c1 | 
12 | 0% | 87% | O=C(O)C1(c2ccc(-c3ccccc3)c(F)c2)CC1 | inhibition [7]: 55%
13 | 10% |  | O=C(O)Cc1cccc(C(=O)c2ccccc2)c1 | 
14 | 5% | 5% | CC(C)Cc1ccc(C(C)(C)C(=O)O)cc1 | 
15 | 7% | 12% | COc1ccc2cc(C(C)(C)C(=O)O)ccc2c1 | 
